Measurements taken from PMC6774440 (Journal of molecular recognition : JMR, 2018).

test system: T10; type: binding, llama; conditions: cross-reactivity = IC50(TCC)/IC50(cross reacting compound) × 100; nanobody T10
Outline: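 Wild-type T10 (synthetic gene, pET28a(+), ompA leader, C-terminal His6/HA tags) expressed in BL21(DE3) (10 µM IPTG, 16 h, 15 °C), purified by Ni-NTA. Checkerboard-optimized TCC-BSA coat (4 h RT), 1% BSA block. Nanobody competed with serial dilutions of TCC (0–1 ug/mL) or related compounds, 1 h RT. Detection: anti-HA-peroxidase, TMB (pH 5.5, 10 min), A450.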

| Compound | CR (%) T10 |
| --- | --- |
| Oc1cc(Cl)ccc1Oc1ccc(Cl)cc1Cl [Triclosan] | 0.9% |
| CC(=O)N1CCC(NC(=O)Nc2ccc(OC(F)(F)F)cc2)CC1 [sEHi, #1555] | 0.9% |
| Dinuron | ≤1% |
| O=C(Nc1ccc(Cl)cc1)Nc1ccc(Cl)c(C(F)(F)F)c1 [3-Trifluoromethyl-4,4′-dichlorocarbanilide] | 15% |
| O=C(Nc1ccccc1)Nc1ccccc1 [Carbanilide] | 8.8% |
| CS(=O)(=O)N1CCC(NC(=O)Nc2ccc(OC(F)(F)F)cc2)CC1 [sEHi, #1709] | 1.5% |
| O=C(Nc1ccc(Cl)cc1)Nc1ccc(Cl)cc1 [4,4’-Dichlorocarbanilide] | 100% |
| O=C(Nc1ccc(Cl)c(Cl)c1)Nc1ccc(Cl)cc1O [2’-OH TCC] | 15% |
| O=C(Nc1ccc(Cl)cc1)Nc1ccc(Cl)c(Cl)c1 [TCC, 3-(4-chlorophenyl)-1-(3,4-dichlorophenyl)urea] | 100% |
